Measurements collected from several papers.
Each line is one published result; the experiments were not run side by side.
LGALS4 C-terminal domain: Galectin-4, C-terminal domain (LGALS4, Homo sapiens, UniProt P56470)
CTSB: Cathepsin B (CTSB, Homo sapiens, UniProt P07858)

| Compound | target | observed | action | technique | measurement | value |
| --- | --- | --- | --- | --- | --- | --- |
| O=C(O)Cc1csc(NC(=O)c2cc3ccccc3[nH]2)n1 | Cyclin-dependent kinase 2 (CDK2, Homo sapiens, UniProt P24941) | enzyme activity | inhibitor | ELISA | IC50 | 1710 nM |
| COc1cc(N2CCC(N3CCN(C)CC3)CC2)ccc1Nc1ncc(Cl)c(Nc2ccccc2P(C)(C)=O)n1 | Multidrug and toxin extrusion protein 1 (SLC47A1, Homo sapiens, UniProt Q96FL8) | transporter uptake | inhibitor | – | IC50 | 832 nM |
| CC1OC(OC2C(OC3C(CO)OC(O)C(O)C3O)OC(CO)C(O)C2OC2OC(CO)C(O)C(O)C2O)C(O)C(O)C1O (centres unmarked) | LGALS4 C-terminal domain | binding | – | NMR | Kd | 170000 nM |
| CC(=O)c1nn(-c2ccc(C)cc2)/c(=N/N=C(\C)c2ccc(NC(=O)c3ccccc3)cc2)s1 | Cyclin-dependent kinase 8, with cyclin C (CDK8, Homo sapiens, UniProt P49336) | enzyme activity | inhibitor | – | IC50 | 267 nM |
| CCCOc1nc(-c2cccc(O)c2)cc(-c2cc3cc(OC)ccc3nc2N2CCOCC2)c1C#N | Serine/threonine-protein kinase pim-1 (PIM1, Homo sapiens, UniProt P11309) | enzyme activity | inhibitor | – | IC50 | 95 nM |
| C[C@H]1C[C@H]2[C@@H]3CCC4=CC(=O)C=C[C@]4(C)[C@@]3(Cl)[C@@H](O)C[C@]2(C)[C@@]1(O)C(=O)CO | ADGRG3 (Homo sapiens, UniProt Q86Y34) | β-arrestin recruitment | agonist | – | EC50 | 3490 nM |
| CC(C)C[C@H](NC(=O)[C@H](Cc1ccccc1)NC(=O)OCc1ccccc1)C(=O)C=O | CTSB | enzyme activity | inhibitor | – | IC50 | 4360 nM |
| CC(=O)NC1C(OC2C(O)C(CO)OC(OC3C(CO)OC(O)C(O)C3O)C2OC2OC(C)C(O)C(O)C2O)OC(CO)C(O)C1O (centres unmarked) | Galectin-4 (LGALS4, Homo sapiens, UniProt P56470) | binding | – | ITC | Kd | 71000 nM |
| CC(=O)Nc1c(N)nc(SCC(=O)N/N=C/c2ccc([N+](=O)[O-])cc2)[nH]c1=O | Cyclin-dependent kinase 2, with cyclin A2 (CDK2, Homo sapiens, UniProt P24941) | enzyme activity | inhibitor | – | IC50 | 189 nM |
| CCOC(=O)/C=C/C(=O)[C@H](CC(C)C)NC(=O)[C@H](Cc1ccccc1)NC(=O)[C@H](Cc1ccccc1)N=[N+]=[N-] (mixture of isomers) | CTSB | enzyme activity | inhibitor | – | IC50 | 320 nM |
| CC(=O)N[C@@H]1[C@@H](O[C@@H]2O[C@H](CO)[C@H](O)[C@H](O[C@H]3O[C@H](CO)[C@H](O)[C@H](O)[C@H]3O)[C@H]2O[C@@H]2O[C@@H](C)[C@@H](O)[C@@H](O)[C@@H]2O)[C@H](O)[C@@H](CO)O[C@H]1O | LGALS4 C-terminal domain | binding | – | NMR | Kd | 190000 nM |
